B1: Osa-1-4 twister ribozyme (parent)
chain: CCGCCUAACACUGCCAAUGCCGGUCCCAAGCCCGGAUAAAAGUGGAGGGGGCGG

Variants of: B1
Test: self-cleavage, relative activity (ratio to wild type); higher = more cleavage; co-transcriptional
Procedure, shortened: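 A DNA template encoding a 54-nucleotide twister ribozyme from Oryza sativa was made so that each of the 48 positions downstream of the cleavage site carried 97 % wild-type base and 1 % of each other base. Transcription in vitro ran for 2 h at 37 °C, during which the ribozyme could cleave itself. Reverse transcription used a template-switching oligonucleotide, and the products were PCR-amplified and deep-sequenced. Each read was scored as cleaved or uncleaved by whether upstream sequence was present, and relative activity is the fraction cleaved normalised to wild type.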

Variant	self-cleavage
CCGCCUAACACUUCCAAUGCCGGUCCCAAGCCCGGUUAAAAGUGGAGGGGGCGG [A36U G13U]	0.03
CCGCCUAACACUACCAAUGCCGGUCCCAAGCCCGGUUAAAAGUGGAGGGGGCGG [A36U G13A]	0.14
CCGCCUAACACUCCCAAUGCCGGUCCCAAGCCCGGUUAAAAGUGGAGGGGGCGG [A36U G13C]	0.03
CCGCCUAAGACUGCCAAUGCCGGUCCCAAGCCCGGUUAAAAGUGGAGGGGGCGG [A36U C9G]	0.9
CCGCCUAAAACUGCCAAUGCCGGUCCCAAGCCCGGUUAAAAGUGGAGGGGGCGG [A36U C9A]	0.47
CCGCCUAAUACUGCCAAUGCCGGUCCCAAGCCCGGUUAAAAGUGGAGGGGGCGG [A36U C9U]	0.83
CCGCCUAACACUGCCAAUGCCGGUCCCAAGCCCGGUUAAAAAUGGAGGGGGCGG [A36U G42A]	0.85
CCGCCUAACACUGCCAAUGCCGGUCUCAAGCCCGGUUAAAAGUGGAGGGGGCGG [A36U C26U]	1
CCGCCUAACACUGCCAAUGCCGGUCACAAGCCCGGUUAAAAGUGGAGGGGGCGG [A36U C26A]	0.04
CCGCCUAACACUGCCAAUGCCGGUCGCAAGCCCGGUUAAAAGUGGAGGGGGCGG [A36U C26G]	0.08
CCGCCUAACACUGCCAAUGCCGGUCCCAAGCCCCGUUAAAAGUGGAGGGGGCGG [A36U G34C]	0.66
CCGCCUAACACUGCCAAUGCCGGUCCCAAGCCCUGUUAAAAGUGGAGGGGGCGG [A36U G34U]	0.84
CCGCCUAACACUGCCAAUGCCGGUCCCAAGCCCAGUUAAAAGUGGAGGGGGCGG [A36U G34A]	0.86
CCGCCUAACACUGCCAAUGCCGGUCCCAAGCCCGGUUAGAAGUGGAGGGGGCGG [A36U A39G]	0.98
CCGCCUAACACUGCCAAUGCCGGUCCCAAGCCCGGUUACAAGUGGAGGGGGCGG [A36U A39C]	0.99
CCGCCUAACACUGCCAAUGCCGGUCCCAAGCCCGGUUAUAAGUGGAGGGGGCGG [A36U A39U]	0.91
CCGCCUAACACUGCAAAUGCCGGUCCCAAGCCCGGUUAAAAGUGGAGGGGGCGG [A36U C15A]	0.51
CCGCCUAACACUGCGAAUGCCGGUCCCAAGCCCGGUUAAAAGUGGAGGGGGCGG [A36U C15G]	0.4
CCGCCUAACACUGCUAAUGCCGGUCCCAAGCCCGGUUAAAAGUGGAGGGGGCGG [A36U C15U]	0.31
CCGCCUAACACUGCCAAUGGCGGUCCCAAGCCCGGUUAAAAGUGGAGGGGGCGG [A36U C20G]	0.19
CCGCCUAACACUGCCAAUGUCGGUCCCAAGCCCGGUUAAAAGUGGAGGGGGCGG [A36U C20U]	0.99
CCGCCUAACACUGCCAAUGACGGUCCCAAGCCCGGUUAAAAGUGGAGGGGGCGG [A36U C20A]	0.82
CCGCCUAACACUGCCAAUGCCGGUCCCAAACCCGGUUAAAAGUGGAGGGGGCGG [A36U G30A]	0.03
CCGCCUAACACUGCCAAUGCCGGUCCCAAUCCCGGUUAAAAGUGGAGGGGGCGG [A36U G30U]	0.04
CCGCCUAACACUGCCAAUGCCGGUCCCAACCCCGGUUAAAAGUGGAGGGGGCGG [A36U G30C]	0.06

Variant	self-cleavage
CCGCCUAACACUGACAAUGCCGGUCCCAAGCCCGGUUAAAAGUGGAGGGGGCGG [A36U C14A]	0.07
CCGCCUAACACUGGCAAUGCCGGUCCCAAGCCCGGUUAAAAGUGGAGGGGGCGG [A36U C14G]	0.13
CCGCCUAACACUGUCAAUGCCGGUCCCAAGCCCGGUUAAAAGUGGAGGGGGCGG [A36U C14U]	0.5
CCGCCUAACACUGCCAAUGCCGGUCCCAAGCCCGGUUAAAAGUGGAGGGGGUGG [A36U C52U]	1.06
CCGCCUAACACUGCCAAUGCCGGUCCCAAGCCCGGUUAAAAGUGGAGGGGGAGG [A36U C52A]	1.04
CCGCCUAACACUGCCAAUGCCGGUCCCAAGCCCGGUUAAAAGUGGAGGGGGGGG [A36U C52G]	1.06
CCGCCUAACACUGCCAAAGCCGGUCCCAAGCCCGGGUAAAAGUGGAGGGGGCGG [A36G U18A]	0.98
CCGCCUAACACUGCCAACGCCGGUCCCAAGCCCGGGUAAAAGUGGAGGGGGCGG [A36G U18C]	0.98
CCGCCUAACACUGCCAAGGCCGGUCCCAAGCCCGGGUAAAAGUGGAGGGGGCGG [A36G U18G]	0.85
CCGCCUAACACUGCCAAUGCCGGUCCCAAGCCCGGUUAAAAGUGGAGGGGGCGG [A36U]	1.03
CCGCCUAACACGGCCAAUGCCGGUCCCAAGCCCGGGUAAAAGUGGAGGGGGCGG [A36G U12G]	0.39
CCGCCUAACACCGCCAAUGCCGGUCCCAAGCCCGGGUAAAAGUGGAGGGGGCGG [A36G U12C]	0.69
CCGCCUAACACUGCCAAUGCCGGUCCCAAGCCCGGUUUAAAGUGGAGGGGGCGG [A36U A38U]	0.97
CCGCCUAACACUGCCAAUGCCGGUCCCAAGCCCGGUUCAAAGUGGAGGGGGCGG [A36U A38C]	1.02
CCGCCUAACACUGCCAAUGCCGGUCCCAAGCCCGGUUGAAAGUGGAGGGGGCGG [A36U A38G]	1
CCGCCUAACAUUGCCAAUGCCGGUCCCAAGCCCGGUUAAAAGUGGAGGGGGCGG [A36U C11U]	0.94
CCGCCUAACAAUGCCAAUGCCGGUCCCAAGCCCGGUUAAAAGUGGAGGGGGCGG [A36U C11A]	0.87
CCGCCUAACAGUGCCAAUGCCGGUCCCAAGCCCGGUUAAAAGUGGAGGGGGCGG [A36U C11G]	0.72
CCGCCUAACACUGCCAAUGCCGGUCCCAAGCCCGGUUAACAGUGGAGGGGGCGG [A36U A40C]	0.08
CCGCCUAACACUGCCAAUGCCGGUCCCAAGCCCGGUUAAGAGUGGAGGGGGCGG [A36U A40G]	0.84
CCGCCUAACACUGCCAAUGCCGGUCCCAAGCCCGGUUAAUAGUGGAGGGGGCGG [A36U A40U]	0.63
CCGCCUAACACUGCCAAUGCCGGUGCCAAGCCCGGUUAAAAGUGGAGGGGGCGG [A36U C25G]	0.1
CCGCCUAACACUGCCAAUGCCGGUUCCAAGCCCGGUUAAAAGUGGAGGGGGCGG [A36U C25U]	0.92
CCGCCUAACACUGCCAAUGCCGGUACCAAGCCCGGUUAAAAGUGGAGGGGGCGG [A36U C25A]	0.12
CCGCCUAACACUGCCAAUGCCGGUCCCAAGACCGGUUAAAAGUGGAGGGGGCGG [A36U C31A]	0.03

Variant	self-cleavage
CCGCCUAACACUGCCAAUGCCGGUCCCAAGGCCGGUUAAAAGUGGAGGGGGCGG [A36U C31G]	0.07
CCGCCUAACACUGCCAAUGCCGGUCCCAAGUCCGGUUAAAAGUGGAGGGGGCGG [A36U C31U]	0.95
CCGCCUAACACUGCCAAUGCCCGUCCCAAGCCCGGUUAAAAGUGGAGGGGGCGG [A36U G22C]	0.19
CCGCCUAACACUGCCAAUGCCUGUCCCAAGCCCGGUUAAAAGUGGAGGGGGCGG [A36U G22U]	0.9
CCGCCUAACACUGCCAAUGCCAGUCCCAAGCCCGGUUAAAAGUGGAGGGGGCGG [A36U G22A]	1.05
CCGCCUAACACUGCCAAUGCCGGUCCCAAGCCCGGUUAAAAGUGGUGGGGGCGG [A36U A46U]	0.08
CCGCCUAACACUGCCAAUGCCGGUCCCAAGCCCGGUUAAAAGUGGCGGGGGCGG [A36U A46C]	0.08
CCGCCUAACACUGCCAAUGCCGGUCCCAAGCCCGGUUAAAAGUGGGGGGGGCGG [A36U A46G]	0.09
CCGCCUAACACUGCCAAUGCCGGUCCCAAGCCCGCUUAAAAGUGGAGGGGGCGG [A36U G35C]	0.82
CCGCCUAACACUGCCAAUGCCGGUCCCAAGCCCGAUUAAAAGUGGAGGGGGCGG [A36U G35A]	0.92
CCGCCUAACACUGCCAAUGCCGGUCCCAAGCCCGUUUAAAAGUGGAGGGGGCGG [A36U G35U]	1.04
CCGCCUAACACUGCCAAUGCCGGGCCCAAGCCCGGGUAAAAGUGGAGGGGGCGG [A36G U24G]	0.04
CCGCCUAACACUGCCAAUGCCGGACCCAAGCCCGGGUAAAAGUGGAGGGGGCGG [A36G U24A]	0.52
CCGCCUAACACUGCCAAUGCCGGCCCCAAGCCCGGGUAAAAGUGGAGGGGGCGG [A36G U24C]	0.44
CCGCCUAACACUGCCAAUGCCGGUCCCAAGCACGGUUAAAAGUGGAGGGGGCGG [A36U C32A]	0.13
CCGCCUAACACUGCCAAUGCCGGUCCCAAGCGCGGUUAAAAGUGGAGGGGGCGG [A36U C32G]	0.12
CCGCCUAACACUGCCAAUGCCGGUCCCAAGCUCGGUUAAAAGUGGAGGGGGCGG [A36U C32U]	0.15
CCGCCUAACACUGCCAAUGCCGAUCCCAAGCCCGGUUAAAAGUGGAGGGGGCGG [A36U G23A]	0.72
CCGCCUAACACUGCCAAUGCCGUUCCCAAGCCCGGUUAAAAGUGGAGGGGGCGG [A36U G23U]	0.18
CCGCCUAACACUGCCAAUGCCGCUCCCAAGCCCGGUUAAAAGUGGAGGGGGCGG [A36U G23C]	0.05
CCGCCUAACACUGCCAAUGCUGGUCCCAAGCCCGGUUAAAAGUGGAGGGGGCGG [A36U C21U]	1.04
CCGCCUAACACUGCCAAUGCGGGUCCCAAGCCCGGUUAAAAGUGGAGGGGGCGG [A36U C21G]	0.1
CCGCCUAACACUGCCAAUGCAGGUCCCAAGCCCGGUUAAAAGUGGAGGGGGCGG [A36U C21A]	0.91
CCGCCUGACACUGCCAAUGCCGGUCCCAAGCCCGGUUAAAAGUGGAGGGGGCGG [A36U A7G]	0.38
CCGCCUUACACUGCCAAUGCCGGUCCCAAGCCCGGUUAAAAGUGGAGGGGGCGG [A36U A7U]	0.07

Variant	self-cleavage
CCGCCUCACACUGCCAAUGCCGGUCCCAAGCCCGGUUAAAAGUGGAGGGGGCGG [A36U A7C]	0.04
CCGCCUAACACUGCCAAUGCCGGUCCCAAGCCCGGUUAAAUGUGGAGGGGGCGG [A36U A41U]	1.02
CCGCCUAACACUGCCAAUGCCGGUCCCAAGCCCGGUUAAACGUGGAGGGGGCGG [A36U A41C]	0.99
CCGCCUAACACUGCCAAUGCCGGUCCCAAGCCCGGUUAAAGGUGGAGGGGGCGG [A36U A41G]	0.68
CCGCCUAACACUGCCAAUGCCGGUCCCAAGCCUGGUUAAAAGUGGAGGGGGCGG [A36U C33U]	0.89
CCGCCUAACACUGCCAAUGCCGGUCCCAAGCCAGGUUAAAAGUGGAGGGGGCGG [A36U C33A]	0.24
CCGCCUAACACUGCCAAUGCCGGUCCCAAGCCGGGUUAAAAGUGGAGGGGGCGG [A36U C33G]	0.08
CCGCCUAACACUGCCAAUGCCGGUCCCAAGCCCGGGUAAAAGGGGAGGGGGCGG [A36G U43G]	0.64
CCGCCUAACACUGCCAAUGCCGGUCCCAAGCCCGGGUAAAAGAGGAGGGGGCGG [A36G U43A]	0.92
CCGCCUAACACUGCCAAUGCCGGUCCCAAGCCCGGGUAAAAGCGGAGGGGGCGG [A36G U43C]	0.74
CCGCCUAACACUGCCAAUGCCGGUCCAAAGCCCGGUUAAAAGUGGAGGGGGCGG [A36U C27A]	0.29
CCGCCUAACACUGCCAAUGCCGGUCCGAAGCCCGGUUAAAAGUGGAGGGGGCGG [A36U C27G]	0.09
CCGCCUAACACUGCCAAUGCCGGUCCUAAGCCCGGUUAAAAGUGGAGGGGGCGG [A36U C27U]	0.28
CCGCCUAUCACUGCCAAUGCCGGUCCCAAGCCCGGUUAAAAGUGGAGGGGGCGG [A36U A8U]	0.34
CCGCCUAGCACUGCCAAUGCCGGUCCCAAGCCCGGUUAAAAGUGGAGGGGGCGG [A36U A8G]	0.71
CCGCCUACCACUGCCAAUGCCGGUCCCAAGCCCGGUUAAAAGUGGAGGGGGCGG [A36U A8C]	0.09
CCGCCUAACACUGCCAAUACCGGUCCCAAGCCCGGUUAAAAGUGGAGGGGGCGG [A36U G19A]	0.48
CCGCCUAACACUGCCAAUCCCGGUCCCAAGCCCGGUUAAAAGUGGAGGGGGCGG [A36U G19C]	0.67
CCGCCUAACACUGCCAAUUCCGGUCCCAAGCCCGGUUAAAAGUGGAGGGGGCGG [A36U G19U]	0.93
CCGCCUAACACUGCCAAUGCCGGUCCCAAGCCCGGGCAAAAGUGGAGGGGGCGG [A36G U37C]	1.04
CCGCCUAACACUGCCAAUGCCGGUCCCAAGCCCGGGAAAAAGUGGAGGGGGCGG [A36G U37A]	1.02
CCGCCUAACACUGCCAAUGCCGGUCCCAAGCCCGGGGAAAAGUGGAGGGGGCGG [A36G U37G]	1.03

Reference: the RNAGym collection of RNA variant scans (doi:10.1002/anie.201605470)
